Results as given in ChEMBL document CHEMBL3603779, “Identification and Optimization of Benzimidazole Sulfonamides as Orally Bioavailable Sphingosine 1-Phosphate Receptor 1 Antagonists with in Vivo Activity” (J Med Chem, 2015).
Activity calls are given as the source filed them. The rule behind the calls is not given here.

Key:
[1] = Intrinsic clearance in human liver microsomes pre-incubated at 37 degC for 5 mins before NADPH addition by LCMS/MS method; type: ADME; conditions: read-out: CLH
[2] = target: T1, Sphingosine 1-phosphate receptor 1 (Homo sapiens, UniProt P21453); assay: Antagonist activity against human S1P1 receptor expressed in human U2OS cells co-expressing GFP assessed as inhibition of S1P-induced receptor translocation; type: cell-based
T1 sequence (P21453 whole entry): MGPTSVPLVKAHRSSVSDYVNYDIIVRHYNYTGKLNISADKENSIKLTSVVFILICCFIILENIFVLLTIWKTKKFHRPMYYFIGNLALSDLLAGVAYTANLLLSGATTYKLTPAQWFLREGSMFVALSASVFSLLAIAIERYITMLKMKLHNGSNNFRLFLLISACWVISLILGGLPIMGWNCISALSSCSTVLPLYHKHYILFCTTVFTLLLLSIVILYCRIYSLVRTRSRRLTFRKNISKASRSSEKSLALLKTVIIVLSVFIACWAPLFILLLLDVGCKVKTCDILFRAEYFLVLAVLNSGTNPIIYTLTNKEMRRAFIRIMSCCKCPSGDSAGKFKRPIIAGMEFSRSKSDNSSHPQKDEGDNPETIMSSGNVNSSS
Summary of the method: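 Cellular S1P1 translocation (internalization) assay with antagonist; EC50 reported as mean of at least three separate determinations ± standard deviation.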

Cytochrome P450 3A5 [3] = target: T2, Cytochrome P450 3A5 (Homo sapiens, UniProt P20815); assay: Induction of CYP3A5 activation in human hepatocytes at 10 uM incubated for 48 hrs using testosterone substrate relative to rifampicin; type: ADME, cell-based, Hepatocyte
T2 sequence (P20815 whole entry): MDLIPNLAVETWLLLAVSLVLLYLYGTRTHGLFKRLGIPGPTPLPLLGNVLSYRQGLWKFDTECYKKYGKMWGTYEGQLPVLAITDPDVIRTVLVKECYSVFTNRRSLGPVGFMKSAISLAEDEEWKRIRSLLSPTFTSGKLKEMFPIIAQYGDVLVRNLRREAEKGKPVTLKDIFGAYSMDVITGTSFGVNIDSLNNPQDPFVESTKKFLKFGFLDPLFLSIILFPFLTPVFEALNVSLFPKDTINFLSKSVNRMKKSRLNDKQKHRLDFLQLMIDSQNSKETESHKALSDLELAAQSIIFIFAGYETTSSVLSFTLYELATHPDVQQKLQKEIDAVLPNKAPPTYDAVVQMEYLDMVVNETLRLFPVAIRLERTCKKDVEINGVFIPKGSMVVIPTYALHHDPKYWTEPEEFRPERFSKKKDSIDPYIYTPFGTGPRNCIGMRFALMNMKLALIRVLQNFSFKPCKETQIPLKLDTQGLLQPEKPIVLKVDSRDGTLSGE
Summary of the method: (§1)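 Human hepatocyte CYP3A induction, testosterone probe with 6-β-hydroxytestosterone as marker; activity expressed as % of the rifampicin response; hepatocytes from two donors tested.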

[4] = Lipophilicity, log D of the compound at pH 7.4; type: physicochemical; conditions: buffer
Cytochrome P450 3A4 [5] = target: T3, Cytochrome P450 3A4 (Homo sapiens, UniProt P08684); assay: Induction of CYP3A4 activation in human hepatocytes at 10 uM incubated for 48 hrs using testosterone substrate relative to rifampicin; type: ADME, cell-based, Hepatocyte; summary of the method: as §1
T3 sequence (P08684 whole entry): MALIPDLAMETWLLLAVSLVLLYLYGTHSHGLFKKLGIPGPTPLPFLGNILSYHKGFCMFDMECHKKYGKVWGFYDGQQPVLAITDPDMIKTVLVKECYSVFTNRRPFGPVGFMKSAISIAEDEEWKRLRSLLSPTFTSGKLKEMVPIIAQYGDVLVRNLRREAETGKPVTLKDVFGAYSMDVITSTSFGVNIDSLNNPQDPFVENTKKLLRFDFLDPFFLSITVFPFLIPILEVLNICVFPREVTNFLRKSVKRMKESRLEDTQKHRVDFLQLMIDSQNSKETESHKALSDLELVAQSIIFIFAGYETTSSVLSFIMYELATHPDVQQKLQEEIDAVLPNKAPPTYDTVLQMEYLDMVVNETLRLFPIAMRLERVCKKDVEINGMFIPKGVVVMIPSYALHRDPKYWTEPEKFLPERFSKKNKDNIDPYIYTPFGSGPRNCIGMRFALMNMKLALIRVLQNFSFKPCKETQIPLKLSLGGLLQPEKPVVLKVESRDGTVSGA

[6] = target: T4, Nuclear receptor subfamily 1 group I member 2 (Homo sapiens, UniProt O75469); assay: Activation of human PXR expressed in human HepG2 cells co-expressing CYP3A4 assessed as CYP3A4 activation at 10 uM by luciferase reporter gene assay relative to rifampicin; type: ADME, cell-based; conditions: hepg2, 10 µM
T4 sequence (O75469 whole entry): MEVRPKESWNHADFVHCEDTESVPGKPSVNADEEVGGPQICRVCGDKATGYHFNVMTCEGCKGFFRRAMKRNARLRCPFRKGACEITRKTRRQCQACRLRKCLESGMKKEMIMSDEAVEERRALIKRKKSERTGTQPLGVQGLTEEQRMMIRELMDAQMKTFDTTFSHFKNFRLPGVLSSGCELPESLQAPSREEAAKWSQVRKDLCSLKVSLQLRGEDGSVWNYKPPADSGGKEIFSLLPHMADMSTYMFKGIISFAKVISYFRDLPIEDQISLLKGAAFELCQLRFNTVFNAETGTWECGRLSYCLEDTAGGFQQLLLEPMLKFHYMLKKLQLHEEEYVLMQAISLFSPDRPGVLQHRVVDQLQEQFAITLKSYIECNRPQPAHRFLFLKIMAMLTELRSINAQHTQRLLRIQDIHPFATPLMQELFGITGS
Summary of the method: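 Single-concentration PXR reporter gene screen, compound at 10 μM; activation expressed as a percentage of the response to rifampicin, also at 10 μM.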

Cytochrome P450 2C19 = Cytochrome P450 2C19 (Homo sapiens, UniProt P33261); assay: Inhibition of CYP2C19 in human liver microsomes incubated for 5 mins in presence of NADPH and specific substrates by LC/MS/MS method; type: ADME
Cytochrome P450 2C19, sequence (P33261 whole entry): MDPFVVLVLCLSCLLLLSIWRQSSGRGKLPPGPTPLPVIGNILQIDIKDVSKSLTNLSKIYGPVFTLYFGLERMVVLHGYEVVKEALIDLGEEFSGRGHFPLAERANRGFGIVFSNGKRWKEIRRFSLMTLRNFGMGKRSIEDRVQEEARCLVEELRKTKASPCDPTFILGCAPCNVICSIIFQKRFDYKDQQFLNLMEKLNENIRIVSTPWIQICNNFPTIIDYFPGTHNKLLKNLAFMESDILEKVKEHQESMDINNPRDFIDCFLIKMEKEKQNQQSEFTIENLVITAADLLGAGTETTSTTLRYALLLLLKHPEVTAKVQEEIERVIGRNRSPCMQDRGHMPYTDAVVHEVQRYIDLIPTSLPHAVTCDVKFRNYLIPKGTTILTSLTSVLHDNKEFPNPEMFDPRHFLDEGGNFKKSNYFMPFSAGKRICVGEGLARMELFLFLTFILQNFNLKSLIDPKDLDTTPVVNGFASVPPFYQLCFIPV

Cytochrome P450 3A4 [7] = target: T3, Cytochrome P450 3A4; assay: Inhibition of CYP3A4 in human liver microsomes incubated for 5 mins in presence of NADPH and specific substrates by LC/MS/MS method; type: ADME
Cytochrome P450 3A5 [8] = target: T2, Cytochrome P450 3A5; assay: Inhibition of CYP3A5 in human liver microsomes incubated for 5 mins in presence of NADPH and specific substrates by LC/MS/MS method; type: ADME
[9] = target: Sphingosine 1-phosphate receptor 3 (Homo sapiens) (UniProt Q99500); assay: Antagonist activity against S1P3 receptor (unknown origin)
Sphingosine 1-phosphate receptor 3 (Homo sapiens), sequence (Q99500 whole entry): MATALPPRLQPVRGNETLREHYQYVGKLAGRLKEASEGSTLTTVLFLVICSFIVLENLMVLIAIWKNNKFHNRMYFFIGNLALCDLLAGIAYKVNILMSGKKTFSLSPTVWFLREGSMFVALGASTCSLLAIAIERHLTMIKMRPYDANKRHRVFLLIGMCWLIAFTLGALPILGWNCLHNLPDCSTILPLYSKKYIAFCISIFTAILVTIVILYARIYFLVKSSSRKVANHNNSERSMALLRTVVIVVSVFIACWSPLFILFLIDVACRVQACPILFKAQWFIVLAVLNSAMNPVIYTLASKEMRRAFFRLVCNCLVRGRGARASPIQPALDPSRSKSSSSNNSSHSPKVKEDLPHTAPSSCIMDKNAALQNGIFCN

[10] = target: Sphingosine 1-phosphate receptor 1 (Mus musculus) (UniProt O08530); assay: Antagonist activity against mouse S1P1 receptor expressed in human U2OS cells co-expressing GFP assessed as inhibition of S1P-induced receptor translocation; type: cell-based
Sphingosine 1-phosphate receptor 1 (Mus musculus), sequence (O08530 whole entry): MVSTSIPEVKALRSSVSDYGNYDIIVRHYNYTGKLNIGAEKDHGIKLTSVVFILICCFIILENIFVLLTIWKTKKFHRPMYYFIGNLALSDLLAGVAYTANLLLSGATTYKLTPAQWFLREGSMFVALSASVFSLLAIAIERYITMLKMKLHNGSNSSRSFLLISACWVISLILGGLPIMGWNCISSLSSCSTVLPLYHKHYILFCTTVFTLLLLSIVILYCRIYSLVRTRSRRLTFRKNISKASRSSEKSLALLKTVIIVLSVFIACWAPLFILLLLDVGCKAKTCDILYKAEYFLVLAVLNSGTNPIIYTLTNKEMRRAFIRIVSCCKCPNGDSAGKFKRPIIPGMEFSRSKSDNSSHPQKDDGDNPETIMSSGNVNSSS

Cytochrome P450 2D6 = Cytochrome P450 2D6 (Homo sapiens, UniProt P10635); assay: Inhibition of CYP2D6 in human liver microsomes incubated for 5 mins in presence of NADPH and specific substrates by LC/MS/MS method; type: ADME
Cytochrome P450 2D6, sequence (P10635 whole entry): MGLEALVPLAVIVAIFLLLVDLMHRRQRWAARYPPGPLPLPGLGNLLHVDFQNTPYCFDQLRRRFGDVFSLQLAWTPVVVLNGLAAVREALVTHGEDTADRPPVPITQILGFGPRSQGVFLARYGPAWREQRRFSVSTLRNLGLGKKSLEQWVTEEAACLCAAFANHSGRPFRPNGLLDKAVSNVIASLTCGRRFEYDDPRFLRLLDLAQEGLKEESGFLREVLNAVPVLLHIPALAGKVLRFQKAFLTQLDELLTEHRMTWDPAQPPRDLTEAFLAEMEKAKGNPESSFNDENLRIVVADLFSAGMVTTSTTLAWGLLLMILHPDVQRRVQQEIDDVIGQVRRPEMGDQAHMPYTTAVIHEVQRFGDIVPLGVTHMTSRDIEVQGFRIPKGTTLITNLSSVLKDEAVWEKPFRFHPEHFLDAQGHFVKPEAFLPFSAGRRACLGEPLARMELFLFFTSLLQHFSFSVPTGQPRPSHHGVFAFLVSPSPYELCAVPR

[11] = target: T1, Sphingosine 1-phosphate receptor 1; assay: Antagonist activity against S1P1 receptor (unknown origin) expressed in human U2OS cells co-expressing GFP assessed as reduction in maximal amount of S1P-induced receptor translocation; type: cell-based
Summary of the method: (§2)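 S1P concentration-response curves for receptor internalization run at a series of fixed antagonist concentrations, giving both curve shift and maximal internalization.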

[12] = Oral bioavailability in Han Wistar rat at 5 to 10 mg/kg by LC-MS/MS method; type: ADME, organism-based; conditions: in vivo
[13] = target: T1, Sphingosine 1-phosphate receptor 1; assay: Antagonist activity against S1P1 receptor (unknown origin) expressed in human U2OS cells co-expressing GFP assessed as right-ward shift of S1P-induced response; type: cell-based; summary of the method: as §2

SMILES | microsomal CLint [1] | EC50 [2] | further results
CCn1c([C@@H](C)NS(=O)(=O)c2ccccn2)nc2ccc(C(F)(F)F)cc21 | < 3 µL/min/mg | 9200 nM | 
CCn1c([C@@H](C)NS(=O)(=O)c2ccc(Cl)cc2)nc2cc(CO)ccc21 | 88 µL/min/mg | 180 nM | 
CCn1c(C(C)NS(=O)(=O)c2ccc(Cl)cc2)nc2ccncc21 (centres undefined) | 93 µL/min/mg | 1170 nM | 
CCn1c([C@@H](C)NS(=O)(=O)C2CC2)nc2ccc(C(F)(F)F)cc21 | < 3 µL/min/mg | 9000 nM | 
CCn1c([C@@H](C)NS(=O)(=O)c2cnc(NC(C)=O)s2)nc2ccc(C(F)(F)F)cc21 | 15 µL/min/mg | 2200 nM | 
CCn1ncc(S(=O)(=O)N[C@H](C)c2nc3ccc(C(F)(F)F)cc3n2CC)c1C | > 100 µL/min/mg | 430 nM | 
CCn1c([C@@H](C)NS(=O)(=O)c2ccc(Cl)cc2)nc2ccc(S(C)(=O)=O)cc21 | < 5 µL/min/mg | 1840 nM | 
CCCn1ncc(S(=O)(=O)N[C@H](C)c2nc3ccc(C(F)(F)F)cc3n2CC)c1C | > 100 µL/min/mg | 800 nM | 
CCn1cc(S(=O)(=O)N[C@H](C)c2nc3ccc(C(F)(F)F)cc3n2CC)cn1 | 95 µL/min/mg | 590 nM | 
CCn1c([C@@H](C)NS(=O)(=O)c2cnn(C(C)C)c2C)nc2ccc(C(F)(F)F)cc21 | > 100 µL/min/mg | 1100 nM | 
CCn1c([C@@H](C)NS(=O)(=O)c2cn(C)c(C)n2)nc2ccc(C(F)(F)F)cc21 | 43 µL/min/mg | 4000 nM | 
CCCn1cc(S(=O)(=O)N[C@H](C)c2nc3ccc(C(F)(F)F)cc3n2CC)c(C)n1 | > 100 µL/min/mg | 420 nM | 
CCn1c(C(C)NS(=O)(=O)c2ccc(Cl)cc2)nc2cccnc21 (centres undefined) | 94 µL/min/mg | 2340 nM | 
CCn1c([C@@H](C)NS(=O)(=O)c2ccc(CC(C)C)cc2)nc2ccc(C(F)(F)F)cc21 | > 100 µL/min/mg | 1800 nM | 
CCn1c([C@@H](C)NS(=O)(=O)c2cn(C)nc2C)nc2ccc(C(F)(F)F)cc21 | 28 µL/min/mg | 1000 nM | 
CCn1c([C@@H](C)NS(=O)(=O)C2CCCC2)nc2ccc(C(F)(F)F)cc21 |  | 1800 nM | 
CCn1c([C@@H](C)NS(=O)(=O)c2ccc(Cl)cc2)nc2ccc(CN(C)C)cc21 | 30 µL/min/mg | 23500 nM | 
CCc1nnc([C@@H](C)NS(=O)(=O)c2ccc(Cl)cc2)n1CC |  |  | inhibition [9]: inactive
CCn1c(C(C)NS(=O)(=O)c2ccc(Cl)cc2)nc2ncccc21 (centres undefined) | 15 µL/min/mg | 310 nM | 
CCn1c([C@@H](C)NS(=O)(=O)c2ccc(Cl)cc2)nc2cc(C(N)=O)ccc21 | < 5 µL/min/mg | 190 nM | 
CCn1c(C(C)NS(=O)(=O)c2ccc(Cl)cc2)nc2cnccc21 (centres undefined) | 35 µL/min/mg | 210 nM | IC50 (Cytochrome P450 2C19): 910 nM; IC50 (Cytochrome P450 2D6): 230 nM
CCn1c([C@@H](C)NS(=O)(=O)c2ccc(Cl)cc2)nc2cc(N3CCOCC3)ccc21 | 45 µL/min/mg | 2420 nM | 
CCn1c([C@@H](C)NS(=O)(=O)c2ccc(Cl)cc2)nc2cccc(Cl)c21 | > 100 µL/min/mg | 800 nM | 
CCn1c([C@@H](C)NS(=O)(=O)c2ccc(NC(C)=O)c(C)c2)nc2ccc(C(F)(F)F)cc21 | > 100 µL/min/mg | 12400 nM | 
CCn1c([C@@H](C)NS(=O)(=O)c2c(F)cc(F)cc2F)nc2ccc(C(F)(F)F)cc21 | 19 µL/min/mg | 240 nM | 
CCn1c([C@@H](C)NS(=O)(=O)c2cnc(C)n2C)nc2ccc(C(F)(F)F)cc21 | 58 µL/min/mg | 650 nM | 

More lines, main results first:

microsomal CLint [1] | EC50 [2] | SMILES | further results
> 100 µL/min/mg | 57 nM | CCn1c([C@@H](C)NS(=O)(=O)c2cccc(C#N)c2)nc2ccc(C(F)(F)F)cc21 | 
> 100 µL/min/mg | 24 nM | CCn1c([C@@H](C)NS(=O)(=O)c2ccc(C)cc2)nc2ccc(C(F)(F)F)cc21 | 
34 µL/min/mg | 12 nM | CCn1c([C@@H](C)NS(=O)(=O)c2ccc(C#N)cc2)nc2ccc(C(F)(F)F)cc21 | 
 | 6 nM | CCn1c([C@@H](C)NS(=O)(=O)c2ccc(C#N)cc2)nc2cnc(C3CC3)cc21 | Activity (Cytochrome P450 3A5 [3]): < 40%; logD [4]: 1.9; Activity (Cytochrome P450 3A4 [5]): < 40%; Activity [6]: 27%
71 µL/min/mg | 130 nM | CCn1c([C@@H](C)NS(=O)(=O)c2ccc(Cl)cc2)nc2cc(C#N)ccc21 | 
 | 3 nM | CCn1c([C@@H](C)NS(=O)(=O)c2ccc(C#N)cc2)nc2cnc(C(F)(F)F)cc21 | Activity (Cytochrome P450 3A5 [3]): < 40%; logD [4]: 1.6; Activity (Cytochrome P450 3A4 [5]): < 40%; Activity [6]: 32%
> 100 µL/min/mg | 1 nM | CCn1c([C@@H](C)NS(=O)(=O)c2ccc(Cl)cc2)nc2cc(F)c(Cl)cc21 | 
14 µL/min/mg | 8 nM | CCn1c([C@@H](C)NS(=O)(=O)c2ccccc2)nc2ccc(C(F)(F)F)cc21 | 
45 µL/min/mg | 26 nM | CCn1c([C@@H](C)NS(=O)(=O)c2ccncc2)nc2ccc(C(F)(F)F)cc21 | IC50 (Cytochrome P450 2C19): 40 nM
 | 28 nM | CCn1c([C@@H](C)NS(=O)(=O)c2ccc(C#N)nc2)nc2cnc(OC)cc21 | Activity (Cytochrome P450 3A5 [3]): < 40%; logD [4]: 1; Activity (Cytochrome P450 3A4 [5]): < 40%; Activity [6]: 11%
> 100 µL/min/mg | 30 nM | CCn1c([C@@H](C)NS(=O)(=O)c2cccnc2)nc2ccc(C(F)(F)F)cc21 | IC50 (Cytochrome P450 3A4 [7]): 830 nM; IC50 (Cytochrome P450 3A5 [8]): 830 nM
 | 9 nM | CCn1c([C@@H](C)NS(=O)(=O)c2ccc(C#N)cc2)nc2cnc(OC)cc21 | Activity (Cytochrome P450 3A5 [3]): < 40%; logD [4]: 1.4; Activity (Cytochrome P450 3A4 [5]): < 40%; Activity [6]: 18%
 | 34 nM | CCn1c([C@@H](C)NS(=O)(=O)c2ccc(C#N)cc2)nc2cnccc21 | Activity (Cytochrome P450 3A5 [3]): < 40%; Activity (Cytochrome P450 3A4 [5]): < 40%; Activity [6]: 14%
26 µL/min/mg | 7 nM | CCn1c([C@@H](C)NS(=O)(=O)c2ccc(F)cc2)nc2ccc(C(F)(F)F)cc21 | inhibition [10]: Active
> 100 µL/min/mg | 27 nM | CCn1c([C@@H](C)NS(=O)(=O)c2cccc(Cl)c2)nc2ccc(C(F)(F)F)cc21 | 
84 µL/min/mg | 5 nM | CCn1c([C@@H](C)NS(=O)(=O)c2ccc(Cl)cc2)nc2ccc(CO)cc21 | 
> 100 µL/min/mg | 50 nM | CCn1c([C@@H](C)NS(=O)(=O)c2ccc(Cl)cc2)nc2ccccc21 | inhibition [11]: Active; bioavailability [12]: 5%; inhibition [13]: Active
> 100 µL/min/mg | 9 nM | CCn1c([C@@H](C)NS(=O)(=O)c2ccc(Cl)cc2)nc2ccc(OC)cc21 | 
